Source: ChEMBL document CHEMBL3627612, “Hirsutinolide Series Inhibit Stat3 Activity, Alter GCN1, MAP1B, Hsp105, G6PD, Vimentin, TrxR1, and Importin α-2 Expression, and Induce Antitumor Effects against Human Glioma” (J Med Chem, 2015)
Activity calls are given as the source filed them. No cut-off for these calls is given here.

Experiments:
[1] = system: MCF7; experiment: Antiproliferative activity against human MCF7 cells for 72 hrs by cyquant assay; type: functional, cell-based; conditions: MCF7, 72 h
Method in brief: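 CyQuant proliferation assay after 72 h compound exposure of cultured cells; relative viability normalized to DMSO-treated control; IC50 values derived. Glioma lines grown in RPMI or DMEM with 10% FBS and 1% nonessential amino acids.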

[2] = biological target: T1, Signal transducer and activator of transcription 1 (Mus musculus) (UniProt P42225); experiment: Inhibition of Stat1 dimer DNA binding activity in EGF-stimulated mouse NIH3T3 nuclear extract expressing human EGFR at 5 uM preincubated for 30 mins followed by addition of radiolabeled probe hSIE for 30 mins by EMSA
T1 sequence (whole entry): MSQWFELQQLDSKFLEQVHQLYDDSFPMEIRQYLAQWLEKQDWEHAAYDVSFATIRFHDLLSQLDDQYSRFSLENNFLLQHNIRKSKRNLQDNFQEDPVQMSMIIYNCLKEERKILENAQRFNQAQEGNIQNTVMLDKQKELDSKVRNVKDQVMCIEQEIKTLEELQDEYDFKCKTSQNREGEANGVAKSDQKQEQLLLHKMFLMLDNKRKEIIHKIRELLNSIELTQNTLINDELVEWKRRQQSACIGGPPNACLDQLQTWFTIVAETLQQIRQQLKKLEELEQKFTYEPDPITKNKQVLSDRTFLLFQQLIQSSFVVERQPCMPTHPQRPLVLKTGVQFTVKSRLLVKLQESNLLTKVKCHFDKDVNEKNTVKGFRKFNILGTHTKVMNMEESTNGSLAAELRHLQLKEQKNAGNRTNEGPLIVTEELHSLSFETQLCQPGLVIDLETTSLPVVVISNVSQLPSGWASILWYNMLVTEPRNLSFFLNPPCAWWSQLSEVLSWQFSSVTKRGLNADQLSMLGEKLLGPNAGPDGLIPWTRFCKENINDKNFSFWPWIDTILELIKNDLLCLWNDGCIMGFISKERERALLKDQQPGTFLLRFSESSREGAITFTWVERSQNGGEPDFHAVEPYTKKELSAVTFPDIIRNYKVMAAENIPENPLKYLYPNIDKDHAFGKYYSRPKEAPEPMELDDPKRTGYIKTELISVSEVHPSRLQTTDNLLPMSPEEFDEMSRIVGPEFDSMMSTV

[3] = biological target: Signal transducer and activator of transcription 1/ 3 (Mus musculus) (UniProt P42227+P42225); experiment: Inhibition of Stat1:Stat3 dimer DNA binding activity in EGF-stimulated mouse NIH3T3 nuclear extract expressing human EGFR assessed as residual activity at 5 uM preincubated for 30 mins followed by addition of radiolabeled probe hSIE for 30 mins by EMSA; type: cell-free
[4] = system: NIH3T3; experiment: Modulation of EGF-induced Stat5 phosphorylation in mouse NIH3T3 cells expressing human EGFR at 5 uM preincubated for 3 hrs followed by stimulation with 1 ug/ml EGF for 12 mins by immunoblot analysis; type: cell-based
Method in brief: (§1)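 Whole-cell lysates of equal total protein from NIH3T3/hEGFR fibroblasts, pretreated with or without 5 μM compound (control 0.025% DMSO) for 3 h, then stimulated with 1 μg/ml EGF for 12 min. SDS-PAGE immunoblotting for pStat1/Stat1 and pStat5/Stat5 with β-actin or GAPDH loading controls. Representative of 2–4 independent determinations.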

[5] = system: U-251; experiment: Effect on PTP1B expression in human U251MG cells at 5 uM after 0.5 to 24 hrs by immunoblot analysis; type: functional, cell-based
Method in brief: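 U251MG cells treated with 5 μM compound for 0–24 h; whole-cell lysates of equal total protein immunoblotted. Controls were 0.025% DMSO-treated cells. Representative of 2–4 independent determinations.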

[6] = biological target: T1, Signal transducer and activator of transcription 1 (Mus musculus); experiment: Inhibition of Stat1 dimer DNA binding activity in EGF-stimulated mouse NIH3T3 nuclear extract expressing human EGFR assessed as residual activity at 5 uM preincubated for 30 mins followed by addition of radiolabeled probe hSIE for 30 mins by EMSA
[7] = system: U-251; experiment: Inhibition of cell migration in human U251MG cells at 5 uM after 19 hrs by wound healing assay; type: functional, cell-based
Method in brief: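 Scratch assay: sub-confluent U251MG monolayers wounded with pipette tips, treated once with 0–5 μM compound or DMSO, allowed to migrate into the denuded area over 19 h. Imaged at 10× on an inverted microscope.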

[8] = biological target: T2, Signal transducer and activator of transcription 3 (Homo sapiens, UniProt P40763); experiment: Inhibition of Stat3 activity in human U251MG cells assessed as phosphorylated Stat3 level at 5 uM by immunoblot analysis; type: cell-based; conditions: U-251, TDE = time-dependent effect
[9] = biological target: T1, Signal transducer and activator of transcription 1 (Mus musculus); experiment: Modulation of EGF-induced Stat1 phosphorylation in mouse NIH3T3 cells expressing human EGFR at 5 uM preincubated for 3 hrs followed by stimulation with 1 ug/ml EGF for 12 mins by immunoblot analysis; type: cell-based; method in brief: as §1
[10] = system: U-251; experiment: Cytotoxicity against human U251MG cells at 2.5 to 5 uM after 19 hrs; type: functional, cell-based
[11] = system: MDA-MB-231; experiment: Antiproliferative activity against human MDA-MB-231 cells at 5 uM for 72 hrs by cyquant assay; type: functional, cell-based
[12] = system: MCF7; experiment: Anticlonogenic activity against human MCF7 cells for 72 hrs measured after 4 weeks by crystal-violet staining based assay; type: functional, cell-based
Method in brief: (§2)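 Single-cell seeding at 250 cells per well; cells treated once the next day for 72 h with 0–5 μM compound, then grown until large colonies were visible (NIH3T3 1 week, MDA-MB-231 and U251MG 2 weeks, MCF-7 4 weeks). Colonies stained with crystal violet for 4 h, imaged and counted.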

[13] = biological target: Signal transducer and activator of transcription 3 (Mus musculus) (UniProt P42227); experiment: Inhibition of Stat3 dimer DNA binding activity in mouse NIH3T3/vSrc nuclear extract at 5 uM preincubated for 30 mins followed by addition of radiolabeled probe hSIE for 30 mins by EMSA
[14] = system: MDA-MB-231; experiment: Anticlonogenic activity against human MDA-MB-231 cells for 72 hrs measured after 2 weeks by crystal-violet staining based assay; type: functional, cell-based; method in brief: as §2
[15] = system: NIH3T3; experiment: Inhibition of Stat5 dimer DNA binding activity in EGF-stimulated mouse NIH3T3 nuclear extract expressing human EGFR at 5 uM preincubated for 30 mins followed by addition of radiolabeled probe MGFe for 30 mins by EMSA; type: cell-free
[16] = biological target: T2, Signal transducer and activator of transcription 3; experiment: Inhibition of Stat3 activity in human U251MG cells assessed as phosphorylated Stat3 level after 2 hrs by immunoblot analysis; type: cell-based; conditions: U-251
Method in brief: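 U251MG cells treated with 5 μM compound for 0–24 h, or with 0–5 μM for 2 h. Whole-cell lysates immunoblotted for pStat3, Stat3, GAPDH. Control was 0.025% DMSO-treated cells.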

[17] = system: Glioma cell; experiment: Effect on cell morphology in human Glioma (G22) patient derived xenograft cells assessed as 3D spheroids formation at 5 uM for 24 hrs measured after 48 hrs by inverted fluorescence microscope analysis; type: functional
Method in brief: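 G22 patient-derived xenograft glioma cells seeded at 1,000 cells/well in ultra-low-binding round-bottom wells, grown 48 h into 3D spheroids, then treated once with 5 μM compound or DMSO; matrigel added after 24 h. Spheroids imaged at 5× magnification on an inverted fluorescence microscope every 24 h for up to 120 h.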

[18] = system: SF-295; experiment: Antiproliferative activity against human SF295 cells at 5 uM for 72 hrs by cyquant assay; type: functional, cell-based

T2 sequence (P40763 whole entry): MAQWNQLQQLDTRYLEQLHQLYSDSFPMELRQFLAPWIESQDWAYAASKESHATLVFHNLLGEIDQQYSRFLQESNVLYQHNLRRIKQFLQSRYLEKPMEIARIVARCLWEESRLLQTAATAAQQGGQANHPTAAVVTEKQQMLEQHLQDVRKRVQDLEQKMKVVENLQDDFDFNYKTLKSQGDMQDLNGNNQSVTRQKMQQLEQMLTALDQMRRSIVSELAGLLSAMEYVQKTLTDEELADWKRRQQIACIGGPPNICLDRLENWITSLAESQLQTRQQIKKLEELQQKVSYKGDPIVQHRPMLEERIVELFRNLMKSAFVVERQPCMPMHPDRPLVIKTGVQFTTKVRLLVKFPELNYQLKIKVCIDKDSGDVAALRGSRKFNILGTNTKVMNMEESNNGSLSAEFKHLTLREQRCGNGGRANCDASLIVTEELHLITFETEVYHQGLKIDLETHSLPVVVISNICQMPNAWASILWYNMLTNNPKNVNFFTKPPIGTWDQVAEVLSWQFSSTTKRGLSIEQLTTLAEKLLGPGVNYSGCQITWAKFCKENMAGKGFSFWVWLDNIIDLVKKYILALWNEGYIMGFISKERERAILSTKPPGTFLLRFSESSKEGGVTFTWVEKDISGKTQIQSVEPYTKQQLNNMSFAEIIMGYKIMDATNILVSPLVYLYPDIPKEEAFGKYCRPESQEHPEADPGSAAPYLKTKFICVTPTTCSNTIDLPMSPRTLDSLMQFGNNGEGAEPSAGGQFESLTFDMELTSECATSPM
Signal transducer and activator of transcription 3 (Mus musculus), sequence (P42227 whole entry): as the sequence (P40763 whole entry) above, with E760D counted along it

C/C=C(\C)C(=O)O[C@H]1C[C@@H](C)[C@]2(OC)CC[C@](C)(/C=C3/OC(=O)C(COC(C)=O)=C31)O2
IC50 [1]: 7.6 µM | inhibition [2]: inactive | Activity [3]: 42% | inhibition [4]: inactive | Activity [5]: inactive | Activity [6]: 49% | inhibition [7]: Active | inhibition [8]: tde | inhibition [9]: inactive | Activity [10]: inactive | inhibition [11]: Active | Activity [12]: Dose-dependent effect | inhibition [13]: Active | Activity [14]: Dose-dependent effect | inhibition [15]: inactive | inhibition [16]: Dose-dependent effect | Activity [17]: Active | inhibition [18]: inactive

C/C=C(\C)C(=O)O[C@H]1C[C@@H](C)[C@]2(O)CC[C@](C)(/C=C3/OC(=O)C(COC(C)=O)=C31)O2
IC50 [1]: 10.7 µM | inhibition [2]: inactive | Activity [3]: 67% | inhibition [4]: inactive | Activity [5]: inactive | Activity [6]: 68% | inhibition [7]: Active | inhibition [8]: tde | inhibition [9]: inactive | Activity [10]: inactive | inhibition [11]: Active | Activity [12]: Dose-dependent effect | inhibition [13]: Active | Activity [14]: Dose-dependent effect | inhibition [15]: inactive | inhibition [16]: Dose-dependent effect | Activity [17]: Active | inhibition [18]: Active

C/C=C(\C)C(=O)OCC1=C2/C(=C\[C@@]3(C)CC[C@](O)(O3)[C@H](C)C[C@@H]2O)OC1=O
IC50 [1]: 4.8 µM | inhibition [2]: inactive | Activity [3]: 18% | inhibition [4]: inactive | Activity [5]: inactive | Activity [6]: 36% | inhibition [7]: Active | inhibition [8]: tde | inhibition [9]: inactive | Activity [10]: inactive | inhibition [11]: Active | Activity [12]: Dose-dependent effect | inhibition [13]: Active | Activity [14]: Dose-dependent effect | inhibition [15]: inactive | inhibition [16]: Dose-dependent effect | Activity [17]: Active | inhibition [18]: Active
